An excerpt weighted towards active compounds, which were near 3.3% of everything screened.
PRMT1 inh – PRMT1 methyltransferase inhibitors, primary screen, biochemical, fluorescence polarization; Protein arginine N-methyltransferase 1 (Homo sapiens), Q99873; recombinant PRMT1, activity-based probe fluorescence polarization; inhibition, % at 2.79 µM; 1.3% of 370,000 active; AID 652257, 2013;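 active = inhibition above about 21% made by adding two undisclosed values, limit read from the data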
Target sequence (Q99873 whole entry, looked up): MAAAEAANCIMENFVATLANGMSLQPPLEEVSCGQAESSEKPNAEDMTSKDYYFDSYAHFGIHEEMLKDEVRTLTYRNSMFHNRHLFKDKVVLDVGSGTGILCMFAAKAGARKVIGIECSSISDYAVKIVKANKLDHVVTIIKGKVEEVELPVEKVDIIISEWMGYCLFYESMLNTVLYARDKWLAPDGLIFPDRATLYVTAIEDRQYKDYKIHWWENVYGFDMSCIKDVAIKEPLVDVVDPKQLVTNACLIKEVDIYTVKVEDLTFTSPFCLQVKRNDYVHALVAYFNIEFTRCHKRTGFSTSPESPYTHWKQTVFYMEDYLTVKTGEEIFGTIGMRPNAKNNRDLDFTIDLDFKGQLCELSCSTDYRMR
mABHD4 FP – ABHD4 inhibitors, primary screen, biochemical, fluorescence polarization, mouse. purified mABHD4, FP-Rh probe fluorescence polarization. inhibition, % at 8.92 µM. (Lyso)-N-acylphosphatidylethanolamine lipase (Mus musculus), Q8VD66. AID 720543, 2013. 0.54% of 370,000 active;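 active = inhibition exceeding the mean over every tested compound plus 3 SD, cut at about 30% in these data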
Target sequence (Q8VD66 whole entry, looked up): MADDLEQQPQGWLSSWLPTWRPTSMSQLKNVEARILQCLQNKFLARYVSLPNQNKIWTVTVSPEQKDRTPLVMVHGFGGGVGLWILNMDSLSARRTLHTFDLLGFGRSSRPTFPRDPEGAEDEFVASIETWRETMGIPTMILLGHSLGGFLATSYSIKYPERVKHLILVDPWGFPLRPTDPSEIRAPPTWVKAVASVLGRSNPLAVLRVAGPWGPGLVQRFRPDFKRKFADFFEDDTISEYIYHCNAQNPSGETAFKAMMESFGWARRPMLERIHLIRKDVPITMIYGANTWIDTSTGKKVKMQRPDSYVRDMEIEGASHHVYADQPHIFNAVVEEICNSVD
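Assay system: Wild-type mouse ABHD4 protein | Medium: HEPES pH 7.0 buffer, 150 mM NaCl, 0.01% Pluronic F-127 | Incubation: Enzyme–compound pre-incubation 45 min, then probe 60 min, both 25 °C | Technique: Fluorescence polarization with parallel and perpendicular emission, 525/598 nm | Evaluation: % inhibition of FP-Rh probe binding versus controls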
rCAG binder – binders of r(CAG) RNA repeats, primary screen, biochemical, fluorescence | r(CAG) RNA repeat, TO-PRO-1 dye displacement fluorescence | inhibition, % at 3 µM | 1.3% of 370,000 active | AID 651821, 2012;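 active = inhibition above the plate cutoff, the mean of all test compounds on that plate plus 3 SD, cut at about 35% in these data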;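 also: higher means more dye released from RNA so lower well fluorescence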
TCR CD3 inh – inhibitors of human TCR-CD3 interaction, primary screen, biochemical, fluorescence, TAMRA-labeled TCR probe | T-cell receptor (TCR) | AID 651800, 2012 | inhibition, % at 9.4 µM | 0.37% of 360,000 active; in the data active = inhibition above about 19%;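 also: recombinant mutant TCR 2C K166C tagged with TAMRA read by polarization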
SIAE inh – human SIAE inhibitors, primary screen, biochemical, fluorescence polarization, FP-Rh probe, 1536-well HTS; SIAE FP-Rh probe binding; Sialate O-acetylesterase (Homo sapiens), Q9HAT2; AID 1053197, 2014; inhibition, % at 9.66 µM; 0.69% of 370,000 active;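 active = inhibition above a cutoff: mean of compounds within the control limits plus 3 SD of those, cut at about 17% in these data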
PRMT1 confirm – PRMT1 methyltransferase inhibitors, confirmation, biochemical, fluorescence polarization, triplicate | shares compounds with PRMT1 inh | recombinant His-PRMT1, activity-based probe fluorescence polarization | inhibition, % at 2.79 µM | 42% of 3,300 active | AID 687036, 2013;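 active = mean inhibition across replicates above the hit cutoff derived for the earlier primary screen, cut at about 22% in these data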
Each line names hits and unclear results; the compound was inactive in the other large screens (follow-up assays come after a bar, where shown).

COCCSc1ccccc1C(=O)Nc1cc(C)on1	PRMT1 inh 26 | PRMT1 confirm 22
CCOc1c(Cl)cc(CNc2ccc(S(N)(=O)=O)cc2)cc1OC	none
CN=c1scc(C)n1/N=C/c1ccc(O)cc1	none
Cc1c(Cl)cccc1NC(CC(=O)c1ccccc1)C(=O)OCC(=O)c1cccs1 (stereo unspecified)	PRMT1 inh 63 | PRMT1 confirm inactive
CCOc1cc(N2CCOCC2)c(OCC)cc1NC(=O)c1ccc(-n2ccnc2)c([N+](=O)[O-])c1	none
CCCCc1c(O)nc(SCC(=O)c2ccccc2)n(-c2ccccc2OC)c1=O	PRMT1 inh 40 | PRMT1 confirm inactive
COc1ccc2[nH]c(S(=O)Cc3ncc(C)c(OC)c3C)nc2c1 (stereo unspecified)	PRMT1 inh 34 | PRMT1 confirm inactive
O=C(COC(=O)C1CC2CCCC(C1)C2=O)NNC(=O)c1ccc([N+](=O)[O-])cc1 (stereo unspecified)	none
CCOC(=O)CNC(c1ccccc1)c1cc(Br)ccc1NC(=O)CCN1CCOCC1 (stereo unspecified)	PRMT1 inh 37 | PRMT1 confirm inactive
NS(=O)(=O)c1ccc(NC2=CC(c3ccc([N+](=O)[O-])cc3)N(c3ccc(S(N)(=O)=O)cc3)C2=O)cc1 (stereo unspecified)	PRMT1 inh 26.6 | PRMT1 confirm inactive
O=C(CCC(=O)OCC(F)(F)C(F)F)Nc1ccc(F)cc1F	none
COc1ccc(C2C(C(=O)Nc3ccc(Cl)c(Cl)c3)CCC(=O)N2c2ccc(OC)cc2)cc1 (stereo unspecified)	none (no result: TCR CD3 inh)
O=C(O)c1ccc(-n2c(-c3cc(-c4ccco4)[nH]n3)n[nH]c2=S)cc1	PRMT1 inh 49 | PRMT1 confirm inactive
C=CCNc1nnc(SC2CC(=O)N(c3ccc(OCCC)cc3)C2=O)s1 (stereo unspecified)	PRMT1 inh 67.2 | PRMT1 confirm 66.2
CCCNC(=O)N(C)C[C@H]1Oc2cc(Br)ccc2S(=O)(=O)N([C@@H](C)CO)C[C@@H]1C	none
CCc1nc2ccc(C(=O)Nc3cc(-c4ccccc4)ccc3OC)cn2c1N(C)Cc1ccc(Cl)cc1	none
COC(=O)c1sc(NC(=O)c2cc(-c3ccccc3)nc3ccccc23)c(C#N)c1C	PRMT1 inh 37 | PRMT1 confirm 63
S=c1[nH]nc(-c2n[nH]c3c2CCC3)n1N=Cc1c2ccccc2cc2ccccc12	PRMT1 inh 50 (no result: TCR CD3 inh) | PRMT1 confirm 49
COc1ccc(N=C(N)NC(=O)OCc2ccccc2)cc1	none (no result: TCR CD3 inh)
Cc1nnc(NC(=O)C2CCN(S(=O)(=O)c3ccc(F)c(F)c3)CC2)o1	none
CCCCNC(=O)c1onc(CSc2cc(C)cc(C)c2)c1C(=O)NCCCC	none
O=C(NNC(=S)NC(=O)c1ccc(Br)cc1)c1cccc([N+](=O)[O-])c1	none
O=C1C(Cl)=C(N2CCOCC2)C(=O)N1c1ccccc1F	PRMT1 inh 40 | PRMT1 confirm inactive
Cc1ccc(NCCC(=O)c2cccc([N+](=O)[O-])c2)cc1	PRMT1 inh 33.2 | PRMT1 confirm 53.9
Oc1ccccc1C=Nn1c(-c2ccccc2F)n[nH]c1=S	none (no result: TCR CD3 inh)
CCN1CCN(C(=S)c2ccc(Cl)c(Cl)c2)CC1	PRMT1 inh 63 | PRMT1 confirm 49
C=CCNC(=O)c1onc(CSc2ccccc2)c1C(=O)O	none
Cc1nn(CCC(=O)NNC(=O)Nc2ccc(Cl)cc2)c(C)c1[N+](=O)[O-]	none (no result: TCR CD3 inh)
Cc1ccccc1NC(=O)CC1SC(=NC2CCCCC2)NC1=O (stereo unspecified)	PRMT1 inh 32 | PRMT1 confirm inactive
COC(=O)C[C@@H]1CC[C@H]2[C@@H](COc3ccc(NC(=O)c4ccc(C(F)(F)F)cc4)cc3C(=O)N2C)O1	none (no result: TCR CD3 inh)
S=c1[nH]nc(-c2cc(-c3ccco3)[nH]n2)n1-c1cccc2ccccc12	PRMT1 inh 36 | PRMT1 confirm 33
CC[N+]1(C)CCC(O)(/C=C/c2ccccc2)C(C(=O)/C=C/c2ccccc2)C1 (stereo unspecified)	PRMT1 inh 68.1 | PRMT1 confirm 49.0
Cc1cc(C)nc(SSc2nc(C)cc(C)n2)n1	PRMT1 inh 89 | PRMT1 confirm 82
CCC(/C=C1\Oc2ccc(OC)cc2N1C)=C\c1sc2ccccc2[n+]1CCCS(=O)(=O)[O-]	PRMT1 inh 49 | PRMT1 confirm inactive
S=c1[nH]nc(-c2ccco2)n1/N=C/c1ccc(Cl)cc1	PRMT1 inh 25.2 | PRMT1 confirm inactive
Cc1cccc(C)c1-n1nnnc1C1c2ccccc2C(=O)N1CCOc1ccccc1 (stereo unspecified)	none
CCOC(=O)Cn1cc(CN2C(C(=O)OC)CN(CCO)CCS2(=O)=O)nn1 (stereo unspecified)	none (no result: TCR CD3 inh)
Cc1cc[n+](-c2[nH]c(=O)sc2/C=N/N=C(\[O-])c2ccccc2)cc1C	PRMT1 inh 62.4 | PRMT1 confirm 38.3
CC(=O)NNC(=S)NC(=O)c1cccc([N+](=O)[O-])c1	PRMT1 inh 48 | PRMT1 confirm inactive
CC(C)Oc1cccc(-c2n[nH]c(=S)n2N=Cc2ccc(O)cc2O)c1	PRMT1 inh 37.2 (no result: TCR CD3 inh) | PRMT1 confirm inactive
O=C(c1cc(Cl)cc(Cl)c1)N1CC[C@H]2[C@H](CCCN2Cc2ccccc2)C1	none (no result: TCR CD3 inh)
O=C(CSC1=Nc2ccccc2C2CC=NN12)Nc1ccc(F)cc1Cl (stereo unspecified)	PRMT1 inh 32.3 | PRMT1 confirm 43.1
NC(=O)c1ncn([C@@H]2O[C@H](C(=O)N[C@H](Cc3c[nH]c4ccccc34)C(=O)NCC(=O)N3CCCCC3)[C@@H](O)[C@H]2O)n1	none
COC(=O)CSc1nc2nc(-c3cccs3)cc(C(F)(F)F)c2c(=O)[nH]1	none
Cc1ccccc1CN1CCCCC(NC(=O)C2CCC2)C1=O (stereo unspecified)	none (no result: TCR CD3 inh)
CC(=O)Nc1ccc2cc3ccc(NC(C)=O)cc3nc2c1	PRMT1 inh 37 | PRMT1 confirm 22
CS(=O)(=O)c1ccc2nc(NC(=O)c3cccc([N+](=O)[O-])c3)sc2c1	none
O=C1C=CC(=O)N1c1ccc2c(c1)C(NC(=O)C(F)(F)F)c1ccccc1-2 (stereo unspecified)	PRMT1 inh 91.2 | PRMT1 confirm 86.5
O=C(CNC(=O)c1cccc([N+](=O)[O-])c1)OCCCC(=O)c1ccc(F)cc1	none
CN(c1ncc(C(F)(F)F)cc1Cl)N1C(=O)C2ONC3(C(=O)CC(C)(C)CC3=O)C2C1=O (stereo unspecified)	PRMT1 inh 72 | PRMT1 confirm inactive
CC[n+]1c(/C=C2\C=C(C)CC(C)(C)C2)sc2ccccc21	PRMT1 inh 43.5 | PRMT1 confirm inactive
Cc1ccc(-c2cc(-c3ccccc3)[nH]c(=S)c2C#N)cc1	none
COCCCNC(=O)C[C@H]1C[C@@]2(C(=O)OC)C(=C[C@H](C3CCCC3)O[C@@H]2C)N(CCc2ccc(OC)c(OC)c2)C1=O	none (no result: TCR CD3 inh)
